Where “and” joins values, the source holds several entries; their conditions need not be identical. Equal entries are not always repeated. Calls of active or inactive are those of the source. The rule behind the calls is not given here.
Key:
SK-MEL-5 = assay: Growth inhibition of human SK-MEL-5 cells after 48 hrs by sulforhodamine B assay; format: functional, cell-based; details: for CC50: read-out: LC50 (the source's name)
Summary of the method: (§1)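 Cells grown in RPMI 1640 with 5% FBS and 2 mM L-glutamine, seeded at 5,000–40,000 cells/well according to doubling time. After 24 h, time-zero plates are TCA-fixed. Five concentrations (10-fold or ½log dilutions, DMSO stocks) are applied for 48 h at 37 °C, 5% CO₂. Cells are TCA-fixed, SRB-stained and read at 515 nm. IC₅₀ is taken from [(Ti−Tz)/(C−Tz)]×100 = 50.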

IGROV-1 = assay: Growth inhibition of human IGROV1 cells after 48 hrs by sulforhodamine B assay; format: functional, cell-based; details: IGROV-1, 48 h; for CC50: read-out: LC50 (the source's name); summary of the method: as §1
DU-145 = assay: Growth inhibition of human DU145 cells after 48 hrs by sulforhodamine B assay; format: functional, cell-based; details: for CC50: read-out: LC50 (the source's name); summary of the method: as §1
MDA-MB-468 = assay: Growth inhibition of human MDA-MB-468 cells after 48 hrs by sulforhodamine B assay; format: functional, cell-based; details: MDA-MB-468, 48 h; summary of the method: as §1
NCI-H23 = assay: Cytotoxicity against human NCI-H23 cells assessed as cell growth at 0.001 uM after 48 hrs by sulforhodamine B assay; format: functional; details: NCI-H23, 48 h, read-out: Activity
SF-268 [1] = assay: Cytotoxicity against human SF268 cells assessed as cell growth at 0.001 uM after 48 hrs by sulforhodamine B assay; format: functional; details: SF-268, 48 h, read-out: Activity
UACC-257 = assay: Cytotoxicity against human UACC257 cells assessed as cell growth at 0.001 uM after 48 hrs by sulforhodamine B assay; format: functional; details: UACC-257, 48 h, read-out: Activity
OVCAR-4 = assay: Cytotoxicity against human OVCAR4 cells assessed as cell growth at 0.001 uM after 48 hrs by sulforhodamine B assay; format: functional; details: OVCAR-4, 48 h, read-out: Activity
HL-60(TB) = assay: Cytotoxicity against human HL-60(TB) cells assessed as cell growth at 100 nM after 48 hrs by sulforhodamine B assay; format: functional; details: HL-60, 48 h, read-out: Activity
Summary of the method: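 Five-concentration HL-60(TB) test in RPMI 1640 with 5% FBS and 2 mM L-glutamine. Cells are plated at 5,000–40,000/well and a TCA-fixed time-zero plate is read at drug addition after 24 h. Drug is dissolved in DMSO and given as five 10-fold or ½log dilutions for 48 h at 37 °C, 5% CO2. Settled cells are fixed with TCA, stained with SRB and read at 515 nm.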

SW-620 = assay: Cytotoxicity against human SW620 cells assessed as cell growth at 10 uM after 48 hrs by sulforhodamine B assay; format: functional; details: SW-620, 48 h, read-out: Activity
HOP-62 = assay: Cytotoxicity against human HOP62 cells assessed as cell growth at 0.01 uM after 48 hrs by sulforhodamine B assay; format: functional; details: HOP-62, 48 h, read-out: Activity
COLO 205 = assay: Cytotoxicity against human COLO205 cells assessed as cell growth at 0.01 uM after 48 hrs by sulforhodamine B assay; format: functional; details: COLO 205, 48 h, read-out: Activity
Summary of the method: (§2)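 Cells grown in RPMI 1640 with 5% FBS and 2 mM L-glutamine, seeded at 5,000–40,000 cells/well by doubling time. Time-zero plates TCA-fixed after 24 h. Five concentrations (10-fold or half-log dilutions from DMSO stock) added; 48 h at 37 °C, 5% CO2. Cold TCA fixation (final 10%, 60 min, 4 °C), 0.4% SRB stain, dye solubilized in 10 mM trizma base, A515.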

[2] = target: Macrophage colony-stimulating factor 1 receptor (Homo sapiens) (UniProt P07333); assay: Inhibition of FMS at 10 uM by HotSpot assay
Chain of Macrophage colony-stimulating factor 1 receptor (Homo sapiens) (P07333 whole entry): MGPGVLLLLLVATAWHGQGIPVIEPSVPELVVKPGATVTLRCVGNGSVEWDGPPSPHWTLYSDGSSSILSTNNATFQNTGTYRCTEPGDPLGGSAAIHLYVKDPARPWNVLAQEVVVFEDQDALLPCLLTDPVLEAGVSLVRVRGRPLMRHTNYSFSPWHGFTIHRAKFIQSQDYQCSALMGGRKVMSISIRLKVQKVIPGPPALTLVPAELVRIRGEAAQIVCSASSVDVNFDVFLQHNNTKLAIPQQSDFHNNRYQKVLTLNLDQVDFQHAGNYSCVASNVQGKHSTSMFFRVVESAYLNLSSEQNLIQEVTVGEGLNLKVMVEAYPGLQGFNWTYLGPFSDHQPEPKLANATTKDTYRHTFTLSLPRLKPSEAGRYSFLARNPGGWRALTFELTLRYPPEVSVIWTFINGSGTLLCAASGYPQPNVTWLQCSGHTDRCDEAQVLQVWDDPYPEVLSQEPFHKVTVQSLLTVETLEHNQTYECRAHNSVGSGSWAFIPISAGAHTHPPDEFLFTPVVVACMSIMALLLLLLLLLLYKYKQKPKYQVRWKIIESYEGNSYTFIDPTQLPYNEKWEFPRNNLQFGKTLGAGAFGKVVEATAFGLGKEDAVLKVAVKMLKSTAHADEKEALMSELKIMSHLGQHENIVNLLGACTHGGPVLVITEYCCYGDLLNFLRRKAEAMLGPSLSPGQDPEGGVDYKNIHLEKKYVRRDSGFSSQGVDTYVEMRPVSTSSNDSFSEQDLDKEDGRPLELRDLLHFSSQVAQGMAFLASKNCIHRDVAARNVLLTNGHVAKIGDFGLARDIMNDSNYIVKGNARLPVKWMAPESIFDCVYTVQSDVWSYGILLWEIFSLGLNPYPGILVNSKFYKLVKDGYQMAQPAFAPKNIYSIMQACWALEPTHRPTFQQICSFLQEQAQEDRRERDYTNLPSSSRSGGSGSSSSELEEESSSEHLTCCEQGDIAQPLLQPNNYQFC

K562 = assay: Cytotoxicity against human K562 cells assessed as cell growth at 1 uM after 48 hrs by sulforhodamine B assay; format: functional; details: K562, 48 h, read-out: Activity
HCT-116 = assay: Cytotoxicity against human HCT116 cells assessed as cell growth at 1 uM after 48 hrs by sulforhodamine B assay; format: functional; details: HCT-116, 48 h, read-out: Activity
ACHN = assay: Cytotoxicity against human ACHN cells assessed as cell growth at 0.01 uM after 48 hrs by sulforhodamine B assay; format: functional; details: read-out: Activity; summary of the method: as §2
LOX IMVI = assay: Cytotoxicity against human LOXIMVI cells assessed as cell growth at 1 uM after 48 hrs by sulforhodamine B assay; format: functional; details: read-out: Activity
NCI-H322M = assay: Cytotoxicity against human NCI-H322M cells assessed as cell growth at 10 uM after 48 hrs by sulforhodamine B assay; format: functional; details: read-out: Activity
A549 = assay: Growth inhibition of human A549 cells after 48 hrs by sulforhodamine B assay; format: functional, cell-based; details: A549, 48 h; for CC50: read-out: LC50 (the source's name)
Summary of the method: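 Five-dose SRB assay. Cells in RPMI 1640 with 5% FBS and 2 mM L-glutamine were seeded at 5,000–40,000 cells/well, with a TCA-fixed time-zero plate (Tz) taken at 24 h. Compound stocks were in DMSO, serially diluted 10-fold or ½-log to five concentrations, and incubated 48 h at 37 °C. Plates were stained with SRB and read at 515 nm. IC₅₀ was taken where [(Ti−Tz)/(C−Tz)]×100 = 50.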

HOP-92 = assay: Growth inhibition of human HOP92 cells after 48 hrs by sulforhodamine B assay; format: functional, cell-based; summary of the method: as §1
SF-268 [3] = assay: Growth inhibition of human SF268 cells after 48 hrs by sulforhodamine B assay; format: functional, cell-based; details: SF-268, 48 h; for CC50: read-out: LC50 (the source's name); summary of the method: as §1
SNB-75 = assay: Growth inhibition of human SNB75 cells after 48 hrs by sulforhodamine B assay; format: functional, cell-based; details: for CC50: read-out: LC50 (the source's name); summary of the method: as §1
HCC 2998 [4] = assay: Cytotoxicity against human HCC2998 cells assessed as cell growth at 0.001 uM after 48 hrs by sulforhodamine B assay; format: functional; details: HCC 2998, 48 h, read-out: Activity
SR = assay: Cytotoxicity against human SR cells assessed as cell growth at 0.01 uM after 48 hrs by sulforhodamine B assay; format: functional; details: read-out: Activity
HCC 2998 [5] = assay: Cytotoxicity against human HCC2998 cells assessed as cell growth at 1 uM after 48 hrs by sulforhodamine B assay; format: functional; details: HCC 2998, 48 h, read-out: Activity
NCI-H226 = assay: Cytotoxicity against human NCI-H226 cells assessed as cell growth at 10 uM after 48 hrs by sulforhodamine B assay; format: functional; details: NCI-H226, 48 h, read-out: Activity

Work on `CC(=O)Nc1cccc(-c2ccc(-c3ccnc(NC(=O)Nc4cc(C(F)(F)F)cc(C(F)(F)F)c4)n3)cn2)c1.Cl` yielded a GI50 (SK-MEL-5; Homo sapiens, SK-MEL-5, 48 h) of 1.35 µM, a TGI (SK-MEL-5; Homo sapiens, SK-MEL-5, 48 h) of 2.64 µM and an IC50 (SK-MEL-5; Homo sapiens, SK-MEL-5, 48 h, read-out: IC50) of 1.35 µM. It also gave a CC50 (SK-MEL-5; Homo sapiens, SK-MEL-5, 48 h) of 5.13 µM, a GI50 (IGROV-1) of 2.68 µM and an IC50 (IGROV-1) of 2.68 µM. For the same compound, the TGI (IGROV-1) was 9.46 µM, the CC50 (IGROV-1) was greater than 100 µM and the GI50 (DU-145; Homo sapiens, DU-145, 48 h) was 6.57 µM. It also gave a TGI (DU-145; Homo sapiens, DU-145, 48 h) of 19.6 µM, an IC50 (DU-145; Homo sapiens, DU-145, 48 h, read-out: IC50) of 6.57 µM and a CC50 (DU-145; Homo sapiens, DU-145, 48 h) of 47 µM. It also gave a GI50 (MDA-MB-468) of 0.837 µM, an IC50 (MDA-MB-468) of 0.837 µM and an LC50 (MDA-MB-468) of 5.85 µM. For the same compound, the TGI (MDA-MB-468) was 2.35 µM, the growth at 0.001 µM (NCI-H23) was 91% and the growth at 0.001 µM (SF-268 [1]) was 95%. It also gave a growth at 0.001 µM (UACC-257) of 94%, a growth at 0.001 µM (OVCAR-4) of 32% and a growth at 0.1 µM (HL-60(TB)) of 80%. For the same compound, the growth at 10 µM (SW-620) was 41%, the growth at 0.01 µM (HOP-62) was 92% and the growth at 0.01 µM (COLO 205) was 100%. The inhibition [2] was less than 50%, the growth at 1 µM (K562) was -1% and the growth at 1 µM (HCT-116) was -35%. For the same compound, the growth at 0.01 µM (ACHN) was 90%, the growth at 1 µM (LOX IMVI) was -40% and the growth at 10 µM (NCI-H322M) was -62%. It also gave a GI50 (A549) of 1.48 µM, an IC50 (A549) of 1.48 µM and a TGI (A549) of 12.6 µM. For the same compound, the CC50 (A549) was 41.9 µM, the LC50 (HOP-92) was “inactive” and the TGI (HOP-92) was “inactive”. The IC50 (HOP-92; hop-92) was “Not Active”, the GI50 (SF-268 [3]) was 4.92 µM and the IC50 (SF-268 [3]) was 4.92 µM. It also gave a TGI (SF-268 [3]) of 23.9 µM, a CC50 (SF-268 [3]) of 98.7 µM and a GI50 (SNB-75; Homo sapiens, SNB-75, 48 h) of 10.9 µM. For the same compound, the IC50 (SNB-75; Homo sapiens, SNB-75, 48 h) was 10.9 µM, the TGI (SNB-75; Homo sapiens, SNB-75, 48 h) was 30.5 µM and the CC50 (SNB-75; Homo sapiens, SNB-75, 48 h) was 85.8 µM.
For `CC(=O)c1ccccc1-c1ccc(-c2ccnc(NC(=O)Nc3cc(N4CCOCC4)cc(C(F)(F)F)c3)n2)cn1`, the TGI (SK-MEL-5; Homo sapiens, SK-MEL-5, 48 h) was greater than 100 µM, the CC50 (SK-MEL-5; Homo sapiens, SK-MEL-5, 48 h) was greater than 100 µM and the IC50 (SK-MEL-5; sk-mel-5) was “Not Active”. It also gave a GI50 (IGROV-1) greater than 100 µM, an IC50 (IGROV-1) of 6.18 µM and a TGI (IGROV-1) greater than 100 µM. For the same compound, the CC50 (IGROV-1) was greater than 100 µM, the TGI (DU-145; Homo sapiens, DU-145, 48 h) was greater than 100 µM and the CC50 (DU-145; Homo sapiens, DU-145, 48 h) was greater than 100 µM. For the same compound, the IC50 (DU-145; du-145) was “Not Active”, the GI50 (MDA-MB-468) was greater than 100 µM and the IC50 (MDA-MB-468) was greater than 100 µM. It also gave an LC50 (MDA-MB-468) greater than 100 µM, a TGI (MDA-MB-468) greater than 100 µM and a growth at 0.001 µM (NCI-H23) of 98%. For the same compound, the growth at 0.001 µM (HCC 2998 [4]) was 110%, the growth at 0.001 µM (SF-268 [1]) was 103% and the growth at 0.001 µM (UACC-257) was 89%. The growth at 0.001 µM (OVCAR-4) was 110%, the growth at 0.1 µM (HL-60(TB)) was 73% and the growth at 0.01 µM (SR) was 89%. The growth at 10 µM (SW-620) was 102%, the growth at 0.01 µM (HOP-62) was 100% and the growth at 0.01 µM (COLO 205) was 114%. For the same compound, the growth at 1 µM (K562) was 79%, the growth at 1 µM (HCC 2998 [5]) was 114% and the growth at 1 µM (HCT-116) was 69%. It also gave a growth at 0.01 µM (ACHN) of 99%, a growth at 1 µM (LOX IMVI) of 54% and a growth at 10 µM (NCI-H226) of 71%. The growth at 10 µM (NCI-H322M) was 80%, the GI50 (A549) was greater than 100 µM and the IC50 (A549) was greater than 100 µM. For the same compound, the TGI (A549) was greater than 100 µM, the CC50 (A549) was greater than 100 µM and the TGI (HOP-92) was “inactive”. For the same compound, the GI50 (HOP-92; Homo sapiens, HOP-92, 48 h) was 4.29 µM, the IC50 (HOP-92; Homo sapiens, HOP-92, 48 h, read-out: IC50) was 2.95 µM and the CC50 (HOP-92; Homo sapiens, HOP-92, 48 h, read-out: LC50 (the source's name)) was greater than 100 µM. It also gave a GI50 (SF-268 [3]) greater than 100 µM, an IC50 (SF-268 [3]) of 40.2 µM and a TGI (SF-268 [3]) greater than 100 µM. The CC50 (SF-268 [3]) was greater than 100 µM, the TGI (SNB-75) was 100 µM and 27.5 µM and the GI50 (SNB-75; Homo sapiens, SNB-75, 48 h) was 38.7 µM. For the same compound, the IC50 (SNB-75; Homo sapiens, SNB-75, 48 h) was 5.35 µM and the CC50 (SNB-75; Homo sapiens, SNB-75, 48 h) was greater than 100 µM.

Reference: ChEMBL document CHEMBL1165943, “Design and synthesis of new anticancer pyrimidines with multiple-kinase inhibitory effect” (Bioorg Med Chem, 2010)
